Measurements: ChEMBL document CHEMBL1129442, “Synthesis and structure-activity relationship of pyrazolo[3,4-d]pyrimidines: potent and selective adenosine A1 receptor antagonists” (J Med Chem, 1996)

Key:
[1] = target: Adenosine receptors; A1 & A2a (Rattus norvegicus) (UniProt P25099+P30543); test: Ratio of Binding Constants for adenosine A2A and A1 receptors; type: protein assay
[2] = target: Adenosine receptor A2a (Rattus norvegicus) (UniProt P30543); test: Percent inhibition of [3H]CGS-21680 binding to Adenosine A2A receptor rat striatal membranes; type: cell membranes; conditions: Membrane, concentration not given here
Adenosine receptor A2a (Rattus norvegicus), sequence (P30543 whole entry): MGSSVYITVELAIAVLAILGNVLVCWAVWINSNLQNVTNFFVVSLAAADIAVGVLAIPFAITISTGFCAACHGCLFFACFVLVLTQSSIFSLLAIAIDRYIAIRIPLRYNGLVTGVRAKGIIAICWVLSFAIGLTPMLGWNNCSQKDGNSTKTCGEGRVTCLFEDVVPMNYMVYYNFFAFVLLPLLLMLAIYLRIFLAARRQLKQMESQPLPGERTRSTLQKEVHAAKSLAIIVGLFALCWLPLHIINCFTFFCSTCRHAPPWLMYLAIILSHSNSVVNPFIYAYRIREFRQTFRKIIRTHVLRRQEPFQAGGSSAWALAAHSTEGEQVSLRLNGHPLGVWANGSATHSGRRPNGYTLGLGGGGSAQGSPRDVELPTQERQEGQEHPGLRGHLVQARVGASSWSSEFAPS

[3] = target: T1, Adenosine receptor A1 (Rattus norvegicus, UniProt P25099); test: Displacement of [3H]N6-PIA from Adenosine A1 receptor from rat whole brain
T1 sequence (P25099 whole entry): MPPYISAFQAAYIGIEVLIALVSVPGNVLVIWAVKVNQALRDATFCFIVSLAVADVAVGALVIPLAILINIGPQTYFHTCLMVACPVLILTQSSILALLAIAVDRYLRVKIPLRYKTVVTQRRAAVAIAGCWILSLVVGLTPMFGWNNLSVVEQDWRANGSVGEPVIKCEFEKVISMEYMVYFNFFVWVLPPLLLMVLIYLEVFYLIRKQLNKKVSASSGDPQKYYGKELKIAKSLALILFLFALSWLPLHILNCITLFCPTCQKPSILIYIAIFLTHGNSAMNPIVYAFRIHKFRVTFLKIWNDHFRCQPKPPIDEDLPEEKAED
Method in brief: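 Rat whole-brain membranes (100 µg, pretreated with 0.1 U/mg adenosine deaminase, 10 min, 37 °C) incubated 90 min at 25 °C with 1 nM (R)-[3H]-N6-PIA in 50 mM Tris-HCl pH 7.4. Test compound given at ≥12 concentrations, final Me2SO 1%, 2% or 5%. Nonspecific binding defined with 10 µM 2-chloroadenosine. Bound ligand collected by filtration on glass fiber filters. Ki derived from IC50 via Cheng-Prusoff (Kd 1 nM). At least two experiments in duplicate, mean ± SEM.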

[4] = target: Adenosine receptor A2a (Rattus norvegicus, UniProt P30543); test: Inhibition of [3H]CGS-21680 binding to Adenosine A2A receptor of rat striatal membranes; type: cell membranes, Membrane
Adenosine receptor A2a, sequence (P30543 whole entry): as the sequence (P30543 whole entry) above
Method in brief: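 Rat striatal membranes (150 µg, adenosine deaminase-pretreated) incubated 120 min at 25 °C with 5 nM [3H]CGS 21680 in 50 mM Tris-HCl, 10 mM MgCl2, pH 7.4. Test compound given at ≥12 concentrations, final Me2SO 1%, 2% or 5%. Nonspecific binding defined with 20 µM 2-chloroadenosine. Bound ligand filtered as for the A1 assay. Ki derived from IC50 via Cheng-Prusoff (Kd 14.9 nM). At least two experiments in duplicate, mean ± SEM.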

Adenosine receptors; A1 & A2a (Rattus norvegicus), sequence (P30543 whole entry, looked up, one chain of several): as the sequence (P30543 whole entry) above

SMILES	Ratio [1]	inhibition [2] [%]	Ki [3] [nM]	Ki [4] [nM]
CC(C)C(Sc1nc(S)c2cnn(-c3ccccc3)c2n1)C(N)=O (centres undefined)	> 78	44	–	–
CCC(Sc1nc(S)c2cnn(-c3ccccc3)c2n1)C(N)=O (centres undefined)	56	–	–	–
CCC(Sc1nc(SC)c2cnn(-c3ccccc3)c2n1)C(N)=O (centres undefined)	95	–	8.4	796
CCCCC(Sc1nc(S)c2cnn(-c3ccccc3)c2n1)C(N)=O (centres undefined)	> 270	52	37.2	–
CCCCC(Sc1nc(SC)c2cnn(-c3ccccc3)c2n1)C(N)=O (centres undefined)	> 5900	12	6.81	–
CCCC(Sc1nc(S)c2cnn(-c3ccccc3)c2n1)C(N)=O (centres undefined)	79	–	–	–
CCCC(Sc1nc(SC)c2cnn(-c3ccccc3)c2n1)C(N)=O (centres undefined)	580	–	7.55	4380
CC(C)C(Sc1nc2c(cnn2-c2ccccc2)c(=S)[nH]1)C(N)=O (centres undefined)	–	–	256	–
CCC(Sc1nc2c(cnn2-c2ccccc2)c(=S)[nH]1)C(N)=O (centres undefined)	–	–	155	8750
CSc1nc(SC(C(N)=O)C(C)C)nc2c1cnn2-c1ccccc1 (centres undefined)	> 1300	37	15.7	–
CCCC(Sc1nc2c(cnn2-c2ccccc2)c(=S)[nH]1)C(N)=O (centres undefined)	–	–	56.3	4450

The remaining compounds from weak to strong by Ki [3], led by results:

Ratio [1]	inhibition [2] [%]	Ki [3] [nM]	Ki [4] [nM]	SMILES
54	–	2.73	147	CC(C)C(Sc1nc(N)c2cnn(-c3ccccc3)c2n1)C(N)=O (centres undefined)
29	–	1.56	44.5	CCC(Sc1nc(N)c2cnn(-c3ccccc3)c2n1)C(N)=O (centres undefined)
33	–	1.08	35.3	CCCC(Sc1nc(N)c2cnn(-c3ccccc3)c2n1)C(N)=O (centres undefined)
94	–	0.939	88.3	CCCCC(Sc1nc(N)c2cnn(-c3ccccc3)c2n1)C(N)=O (centres undefined)
332	–	0.745	247	CCCCC(Sc1nc(NC)c2cnn(-c3ccccc3)c2n1)C(N)=O (centres undefined)
